Hits are enriched below; roughly 2.3% of the tested compounds scored in any of these assays.
Rpn11 inh: blocks the human proteasome subunit Rpn11; O00487; human 26S proteasome, Ub4-pepOG fluorescence polarization; 20S core pre-blocked with epoxomicin; inhibition, % at 20 µM; 360,000 compounds, 0.59% hits; AID 588493;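 active = inhibition at 20 µM, scaled to each plate's controls, above about 33%, limit read from the data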
SUMO1-SIM PPI: modulators of human SUMO1-mediated protein-protein interactions; P63165; SUMO1 binding to a labelled peptide, TR-FRET, 1 h; inhibition, % at 20 µM; 360,000 compounds, 0.33% hits; AID 602429; in the data active = inhibition above about 37%
Target sequence (P63165 whole entry, looked up): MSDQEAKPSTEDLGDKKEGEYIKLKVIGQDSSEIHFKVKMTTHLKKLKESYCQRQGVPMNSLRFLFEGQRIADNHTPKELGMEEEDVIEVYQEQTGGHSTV
DNMT1 inh: blocks human DNA methyltransferase DNMT1 | P26358 | DNMT1 molecular beacon, Hinp1I cleavage, fluorescence | inhibition (reported as % activation of signal), % at 10 µM | 360,000 compounds, 0.83% hits; in the data active = inhibition above about 50%
Scp-1 inhibitor: blocks human Scp-1 phosphatase activity | Q9GZU7 | Recombinant Scp1, phosphopeptide, malachite green phosphate absorbance | inhibition, % at 20 µM | 340,000 compounds, 0.88% hits;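 active = inhibition above about 50% at 20 µM, limit read from the data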
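System: truncated SCP-1 phosphatase (76-261aa); medium: Tris acetate buffer pH 5.5 with MgCl2 and Tween-20; incubation: 45 min room-temperature reaction, 5 min colour, 30 min stabiliser; compound: single 20 µM dose, 1% DMSO; reagent: Phosphorylated 17-residue peptide substrate; read-out: % inhibition at 20 µM; technique: colorimetric free-phosphate detection, absorbance 630 nm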
LMPTP inh: blocks human LMPTP phosphatase; P24666; recombinant LMPTP-A, OMFP fluorogenic substrate, fluorescence intensity; inhibition, % at 20 µM; 360,000 compounds, 0.22% hits;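 active = compounds that cut the enzyme signal by at least half of the control window in the single-dose screen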
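Material: LMPTP-A; amount: 0.625 nM enzyme; doses: single 20 µM dose; times: reaction 50 min, room temperature, dark; technique: fluorescence intensity of OMFP turnover product; benchmarks: no-enzyme and uninhibited controls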
STEP inh: blocks human striatal-enriched tyrosine phosphatase | AID 588621 | inhibition, % at 20 µM | 360,000 compounds, 0.25% hits | recombinant STEP, OMFP fluorogenic substrate, fluorescence | P54829;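 active = inhibition at 20 µM, scaled per plate between control wells, above about 37%, limit read from the data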
Target sequence (P54829 whole entry, looked up): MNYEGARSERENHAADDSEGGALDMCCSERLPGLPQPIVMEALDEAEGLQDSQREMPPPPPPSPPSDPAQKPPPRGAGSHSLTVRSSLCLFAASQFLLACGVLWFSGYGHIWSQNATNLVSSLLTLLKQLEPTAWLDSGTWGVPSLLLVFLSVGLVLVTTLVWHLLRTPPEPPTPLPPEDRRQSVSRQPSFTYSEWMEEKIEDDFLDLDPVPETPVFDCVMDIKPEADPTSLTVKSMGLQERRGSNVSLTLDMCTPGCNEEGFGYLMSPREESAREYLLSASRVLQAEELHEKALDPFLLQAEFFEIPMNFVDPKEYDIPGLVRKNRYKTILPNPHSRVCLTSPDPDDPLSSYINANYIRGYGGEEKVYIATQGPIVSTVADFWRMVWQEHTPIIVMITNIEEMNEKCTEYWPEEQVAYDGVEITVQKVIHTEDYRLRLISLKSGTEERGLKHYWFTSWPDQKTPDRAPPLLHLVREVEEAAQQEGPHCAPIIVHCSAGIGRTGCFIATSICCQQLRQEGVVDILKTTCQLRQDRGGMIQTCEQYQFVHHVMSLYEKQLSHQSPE
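Measure: Control-normalized % inhibition with plate pattern correction | Test system: STEP phosphatase, cell-free reaction | Medium: pH 6.0 Bis-Tris with DTT and Tween 20 | Technique: Fluorescence, 480/540 nm | Times: Reaction 20 min, ambient temperature | Doses: Single compound dose of 20 µM, 1% DMSO final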
Large screens that a line does not name were inactive; ! = not active in a repeat.

CCOC(=O)N1CCN(c2c(NCCOC)c(=O)c2=O)CC1	none
COc1cc(-c2ccc3oc(-c4ccsc4)cc(=O)c3c2)cc(OC)c1OC	none
COc1ccccc1C(CNC(=O)c1ccc(-c2ccccc2Cl)o1)N1CCCC1 (configuration not stated)	none
Cn1c(=NC(=O)C2CCN(S(=O)(=O)c3cccs3)CC2)sc2ccccc21	SUMO1-SIM PPI 43.3!
C/C=C/c1ccc(OCC(=O)Nc2ccc(C(N)=O)cc2)c(OC)c1	none
C/C=C\C=C/C(=O)Nc1cccc(C2=NOC3(C2)C[C@@H](C(N)=O)N(C(=O)/C=C/C=C\C)C3)c1 (some centres not stated)	Rpn11 inh 51.6, SUMO1-SIM PPI 95.2, DNMT1 inh 64.4, Scp-1 inhibitor 79.5
COc1cc([N+](=O)[O-])ccc1NC(=O)COC(=O)c1ccc(NC(N)=O)cc1	SUMO1-SIM PPI 45
COc1cccc(S(=O)(=O)Nc2noc3ccccc23)c1	none
COc1ccc(Nc2nc(-c3ccc(OC)cc3)c(CCC(=O)O)s2)cc1	none
Nc1c2ccccc2nc2ccccc12	DNMT1 inh 75.8
Cc1ccc(NC(=O)Nc2cc(S(C)(=O)=O)ccc2Cl)cc1	none
COc1cccc2sc(Nc3nc(-c4cc5ccccc5oc4=O)cs3)nc12	SUMO1-SIM PPI 61.2
COc1ccccc1CNC(=O)C(=O)NCC1CCCN1S(=O)(=O)c1cccs1 (configuration not stated)	none
c1ccc(Cn2nnc3c(NCc4ccc5c(c4)OCO5)nc(C4CC4)nc32)cc1	none
CCn1cc(C(=O)O)c(=O)c2cc(F)c(N3CCN(C(=S)NC(=O)c4ccc(F)c(F)c4)CC3)cc21	LMPTP inh 51.6
COc1ccc(-n2nc3c(N4CCC(C(=O)NCc5ccco5)CC4)nnc(C)c3c2C)cc1	LMPTP inh 53
Cc1c(N2C(=O)c3ccc4c5c(ccc(c35)C2=O)CC4)c(=O)n(-c2ccccc2)n1C	DNMT1 inh 90.4, Scp-1 inhibitor 64.8, LMPTP inh 52.5
CC1=C(C(=O)Nc2ccc(CC(=O)NCc3ccccc3C)cc2)SCCO1	none
Fc1ccccc1NC(=S)N1CCOCC1	none
O=C(N/N=C\C=C\c1ccc([N+](=O)[O-])o1)c1cccs1	DNMT1 inh 80.6, Scp-1 inhibitor 57.4
CCC(C(=O)NCC1CCCO1)n1nc(C)c2sc3ccccc3c2c1=O (configuration not stated)	none
NS(=O)(=O)c1ccc(N/N=C/c2ccccc2Br)cc1	SUMO1-SIM PPI 60
COCC(C)OC(=O)c1c(N)n(CC(C)C)c2nc3ccccc3nc12 (configuration not stated)	SUMO1-SIM PPI 41.3, DNMT1 inh 60.0
CCCNC(=O)C1(C)CCN(C(=O)c2ccc3sccc3c2)C1 (configuration not stated)	none (no result: Scp-1 inhibitor)
COc1ccc(-c2csc(N3CCN(c4cc(C)nc5ccccc45)CC3)n2)cc1OC	LMPTP inh 84
N#Cc1cnc(NN)nc1	none
O=C(c1cnn2c(-c3ccccc3)cc(-c3ccccc3)nc12)N1CCN(Cc2ccccc2)CC1	none
Cc1ccnc(NC(=O)Cn2c(=O)oc3ccccc32)c1	none
O=C(c1ccc(F)cc1)N1CCC(C(=O)N2CCN(c3ncccn3)CC2)CC1	none
CCc1c(C)nc2cc(-c3ccc(Cl)cc3)[nH]n2c1=O	none
CCOC(=O)c1c(NC(=O)CSc2nnc(C)c(=O)[nH]2)sc(C)c1-c1ccc(C)cc1	SUMO1-SIM PPI 38
CCC[n+]1c2ccccc2cc2ccccc21	Scp-1 inhibitor 54.7
COc1ccc(-n2cccc2/C=C2\C(=N)N3N=C(c4ccco4)SC3=NC2=O)cc1	SUMO1-SIM PPI 103.0, DNMT1 inh 90.4, Scp-1 inhibitor 81.5, LMPTP inh 50.6, STEP inh 86.8 (not shown: Rpn11 inh)
O=C(Nc1ccc2c(c1)OCCO2)C(C1CC1)N1CCN(c2ccc(C(F)(F)F)cn2)CC1 (configuration not stated)	none (no result: Scp-1 inhibitor)
Fc1cccc(Cc2c(-c3ccco3)nc3ccc(Br)cn23)c1	DNMT1 inh 50.0 (no result: Scp-1 inhibitor)
CCc1nc(N)nc(N)c1-c1ccc(N(C)Cc2ccccc2)c([N+](=O)[O-])c1	LMPTP inh 78.7
CC(C)n1nc(C(=O)Nc2cccc(S(=O)(=O)N3CCCCC3)c2)c2ccccc2c1=O	none
Clc1ccc(-c2ccc(/C=N/Nc3nncc(-c4ccccc4)n3)o2)cc1	none
COc1ccc(N(CC(=O)NC2CC2)S(=O)(=O)c2ccccc2)cc1	none
COc1ccccc1NC(=O)c1sc2nc(-c3ccco3)ccc2c1N	Rpn11 inh 42
CC1(OC(=O)c2cccs2)C(=O)C=C2C=C3CCCN3C=C2C1=O (configuration not stated)	DNMT1 inh 100.5, Scp-1 inhibitor 54.9
CCc1nnc(SC(C)C(=O)Nc2nccs2)n1C (configuration not stated)	none
Cc1nc(NC(=O)c2ccccc2)sc1-c1csc(Nc2ccc(C(=O)O)cc2)n1	SUMO1-SIM PPI 91.8, Scp-1 inhibitor 80.5
CCSc1nc(C)nc2sc(C)c(C)c12	SUMO1-SIM PPI 78.6
CCC(C)NC(=O)CSc1nc2cc3c(cc2c(=O)n1Cc1ccco1)OCO3 (configuration not stated)	SUMO1-SIM PPI 42
c1ccc(CNc2nc(NCCc3ccncc3)c3sccc3n2)cc1	LMPTP inh 87.0 (no result: Scp-1 inhibitor)
CCOc1cc(/C=C2\C(=O)ON=C2C)ccc1OCc1ccccc1	SUMO1-SIM PPI 39.6
CCN(CC)S(=O)(=O)c1cccc(NC(=O)CSc2nnc(N)s2)c1	none
Cc1ccccc1-n1nnnc1SCC(=O)c1c(N)n(C2CC2)c(=O)[nH]c1=O	none
Fc1cccc(Cc2c(-c3ccco3)nc3ccc(Cl)cn23)c1	none (no result: Scp-1 inhibitor)
COc1ccc(NC(=O)/C(C#N)=C/c2ccc(-c3ccccc3C(=O)O)o2)cc1	none
CCOC(=O)c1nnc(-c2ccccc2)o1	none
COc1cccc2c1[C@@H]1CN(CCCCn3c(=O)[nH]c4c(sc5ncc(-c6ccccc6)nc54)c3=O)C[C@@H]1CO2	LMPTP inh 67.5
Cc1ccccc1CNS(=O)(=O)c1c(C(=O)N2CCCCC2)c(C)n(C)c1C	none
Cc1ccc(S(=O)(=O)N2CCCCC2)cc1NC(=O)CSc1ncnc2ccccc12	none
COc1cccc(CNc2nc(NCC3CC3)nc3ccsc23)c1OC	LMPTP inh 60 (no result: Scp-1 inhibitor)
O=C1C=C(O)c2c(O)cc(O)c(O)c2C1=O	LMPTP inh 76, STEP inh 95
Cc1ccc(S(=O)(=O)N2[C@@H](c3ccc(C(C)(C)C)cc3)C(C(=O)O)=CC[C@H]2c2ccc(Cl)c(Cl)c2)cc1	SUMO1-SIM PPI 43
CCC[N+]1(CC#CC(O)(c2ccccc2)C2CCCCC2)CCCCC1 (configuration not stated)	none
COc1cccc(/C=C2/SC(=S)N(CCCC(=O)Nc3ccc(O)cc3)C2=O)c1	none

Screens as filed in PubChem BioAssay.
